Values after ≈ are worked out from the molar mass of the structure shown. Values joined by “and” are separate entries in the source; they are usually repeats but may differ in a detail not shown here. Identical values can stand only once. Values belong to the compound of their own block, whether it stands above or below them.
Tests used:
[1] = tested on: Jurkat-shBak cells (Bax/Bak-deficient Jurkat cells); conditions: 25 μM; ref [33]; cited from earlier work
[2] = tested on: normal T-lymphocytes (peripheral blood mononuclear cells: PBMC); conditions: PBMC vs Jurkat; ref [34]; cited from earlier work
[3] = tested on: Jurkat control (CN) cells; conditions: 25 μM; ref [33]; cited from earlier work
[4] = ref [34], cited from earlier work
plasmid (pBR322) DNA = test: Electrophoresis mobility shift assay with plasmid DNA; format: binding; conditions: metal/DNA ratios 0.25, 0.5, 1.0; 37 °C, 20 h
How it was run: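 pBR322 plasmid DNA (20 μg/mL) in 5 mM Tris/HCl, 50 mM NaClO4, pH 7.39 was incubated with test compound at compound:DNA molar ratios of […] for 20 h at 37 °C in the dark. Free DNA and cisplatin-DNA adduct served as controls. Samples were run on 1% agarose in TAE for 1.5 h at 80 V, then stained 30 min with GelRed.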

Solubility = format: physicochemical
[5] = Stability in solution by 31P{1H} NMR; format: physicochemical; conditions: for half-life in d6-DMSO:D2O mixture: d6-DMSO:D2O (1:1 / 50:50)

Compound: N.N.[Cl][Pt][Cl] [Cisplatin, cisplatin]
death of Jurkat-shBak cells [1]: less than 8%
times less toxic to PBMC than to Jurkat cell lines [2]: 70 times
death of Jurkat control (CN) cells [3]: around 60%

Compound: O=C(N=P12CN3CN(CN(C3)C1)C2)c1ccccn1 [TPA=N-C(O)-2-NC5H4]
time to 50% decomposition in D2O ([4]; D2O): 12 h
half-life in d6-DMSO:D2O (1:1) ([4]; d6-DMSO:D2O (1:1)): 48 h

Solubility (H2O) (Solubility): 28 mM (≈ 9940 µg/mL)
solubility in H2O (Solubility): 10 mg/mL (≈ 28.2 mM)
half-life in D2O ([5]; D2O): 48 h
stability in DMSO solution ([5]; DMSO): over two weeks
half-life in d6-DMSO:D2O mixture [5]: 336 h
Compound: O=C(N=P12CN3CN(CN(C3)C1)C2)c1ccccc1Br [compound 1, TPA=N-C(O)-2BrC6H4]
change in electrophoretic mobility of pBR322 forms (CCC Form I, OC Form II) (plasmid (pBR322) DNA): does not cause any shift for either form

Solubility (H2O) (Solubility): 1.0 mM and 0.90 mg/mL
stability under biological testing conditions ([5]; 24 h): stable
stable in d6-DMSO solution over ([5]; d6-DMSO): over 2 days
half-life in d6-DMSO:D2O mixture [5]: above 4 days
Compound: [Pd{C6H4(C(O)N=TPA-kC,N)-2}{C12H6N2(C6H4SO3Na)2}] [compound 5]

Reference: paper PMC3466594 (Organometallics, 2012)
